Screening results from PubChem.
Lipid droplet = inhibitors of hepatocyte lipid droplet formation, primary screen, imaging, high-throughput imaging, BODIPY stain; AML12 mouse hepatocytes, oleate lipid droplets; inhibition, % at 6.5 µM; actives 0.4% (n = 240,000);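 active = lipid droplet intensity inhibited by at least 50%, with more than 500 cells counted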
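Assay system: AML12 hepatocytes (mouse); Probe or stimulus: oleic acid at 100 µM to induce lipid droplet formation; Dosing: compound at 6.5 µM only; Schedule: compound with oleate, overnight; Detection: fluorescence imaging, 20x objective, two fields per well; Measure: % inhibition of lipid droplet signal.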
zVAD death inh = inhibitors of zVAD-triggered necroptosis, primary screen, L929 cells. L929 zVAD necroptosis rescue, ATP luminescence, 24 h; with zVAD 60 µM. AID 1377, 2008. viability rescue, % at 10 µM. actives 0.38% (n = 220,000);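 active = activation, scaled between plate controls, above about 75%, limit read from the data; inactive = activation under that limit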;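 also: 0% = zVAD with DMSO and 100% = DMSO alone without zVAD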
Arbovirus inh = antivirals against arbovirus infection, primary screen, cell-based, full library, 10K replicate subset. actives 0.37% (n = 200,000). arbovirus infection cell-based antiviral screen. inhibition, % at 10 µM. AID 1251, 2008; in the data active = inhibition above about 30%
TNF death inh = inhibitors of TNF-alpha triggered necroptosis, primary screen, cell-based, Jurkat FADD-/-, single concentration; Jurkat FADD-/- TNF necroptosis rescue, ATP luminescence, 24 h; 0 = TNF only, 100 = no-TNF cells; activation (protection from cell death), % at 10 µM; actives 0.068% (n = 220,000); AID 463075, 2010;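 active = activation, meaning protection from cell death, of at least 50% relative to plate controls; inactive = activation below 50%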;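 also: necroptosis triggered by 40 ng/mL TNF-alpha added together with compound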
Pf gamet viab = late stage P. falciparum gametocyte viability inhibitors, primary screen, ATP luminescence, HTS; P. falciparum stage V gametocytes, 24 h; inhibition, % at 10.9 µM; actives 0.065% (n = 150,000); AID 743093, 2013;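 active = inhibition above the mean plus 3 SD of compounds within the control limits, set per campaign, cut at about 38% in these data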;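 also: 0% = DMSO wells and 100% = medium only without gametocytes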
Lipid drop inh = hepatocyte lipid droplet accumulation inhibitors, confirmation, imaging, AML12 mouse hepatocytes, single concentration, high-content | shares compounds with Lipid droplet | BODIPY lipid droplet imaging; droplets induced with 100 µM oleic acid | inhibition, % at 5.2 µM | actives 65% (n = 870);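 active = inhibition of lipid droplet metric at least 50%, with more than 300 cells in each of four replicates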;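 also: plate controls were DMSO with oleic acid for no effect and 5 µM Triacsin-C for full effect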
AML12 cytotox = AML12 hepatocyte cytotoxicity, counter-screen for hepatic lipid droplet formation project, imaging, DAPI nuclear morphology imaging; shares compounds with Lipid droplet; AML12 mouse hepatocytes; stronger effect = higher value; cells fed 100 µM oleate overnight; z-score at 5 µM; actives 3% (n = 870); AID 463200, 2010; in the data active = z-score above about 6.3;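 also: compound exposure lasted overnight at 37 °C before fixation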
AML12 tox conf = AML12 hepatocyte cytotoxicity, confirmation, cytotoxicity control for hepatic lipid droplet formation project, cell-based, single concentration; shares compounds with Lipid droplet; AML12 mouse hepatocyte viability, ATP luminescence; cells loaded with 100 µM oleic acid; cytotoxicity, % at 50 µM; 530 tested, under 10 active; AID 463219, 2010;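 active = cytotoxicity above 50% in each of four replicates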;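 also: compound exposure lasted overnight at 37 °C before the ATP read; 0% = DMSO-treated cells and 100% = wells with no cells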
The depositor's hits bear a star. Compounds with a hit are over-represented: about 0.91% of the library has one in this group of screens.

How did COc1ccc(-n2c(=O)c3c4c(sc3n(CC(=O)Nc3cc(C)[nH]n3)c2=O)CCC4)c(OC)c1 do in these assays?
Lipid droplet: 51*; zVAD death inh: 1; Arbovirus inh: -7; TNF death inh: 0; Pf gamet viab: 5; Lipid drop inh: 23; AML12 cytotox: 0.11

What do the screens show for `C=CCN(C(=O)c1csnn1)C(C(=O)NCc1ccccc1)c1ccccc1F` (configuration not stated)?
Lipid droplet: 51*; Lipid drop inh: 56; AML12 cytotox: 0.49; AML12 tox conf: 2

What do the screens show for `Cc1noc(/C=C/N(C)C)c1S(=O)(=O)N(C)Cc1ccc(F)cc1`?
Lipid droplet: 26

How did CCOc1ccccc1NC(=O)c1cccc(NC(=O)C2CCCC2)c1 do in these assays?
Lipid droplet: 63*; Lipid drop inh: 95*; AML12 cytotox: 0.46; AML12 tox conf: 4

How did Cc1oc2ccc(OCc3ccc(F)cc3Cl)cc2c1C(=O)O do in these assays?
Lipid droplet: 57*; zVAD death inh: 1; TNF death inh: 4; Pf gamet viab: -1; Lipid drop inh: 36; AML12 cytotox: -1

What do the screens show for `O=C(O)c1ccc(C(=O)Nc2cccc3ccccc23)c(C(=O)O)c1`?
Lipid droplet: 0

How did CC(C)Oc1ccc(C(=O)OC(C)C(=O)NC2CCCCC2C)cc1 (configuration not stated) do in these assays?
Lipid droplet: 52*; Lipid drop inh: 102*; AML12 cytotox: 0.7; AML12 tox conf: 12

What do the screens show for `CCc1ccc(OCc2cccc(C(=O)N/N=C\c3cnn(C)c3C)c2)cc1`?
Lipid droplet: -16

How did CC(=O)N1CCc2cc(S(=O)(=O)NC(C(=O)NC(C)c3ccccc3)C(C)C)ccc21 (configuration not stated) do in these assays?
Lipid droplet: 8

Results for Clc1ccccc1CN(Cc1ccco1)Cc1nnnn1C1CCCC1 ?
Lipid droplet: 68*; zVAD death inh: 1; Arbovirus inh: -19; TNF death inh: -1; Lipid drop inh: 1; AML12 cytotox: -0.68

What do the screens show for `Cc1[nH]n(-c2ccccc2)c(=O)c1/C=N/N(c1ccccc1)c1ccccc1`?
Lipid droplet: -25; zVAD death inh: 3; Arbovirus inh: -6; TNF death inh: 0; Pf gamet viab: -9

How did CCCCCCSc1ccc([C@H]2N[C@@](Cc3ccccc3)(C(=O)OC)[C@H]3C(=O)N(C)C(=O)[C@@H]23)cc1OC do in these assays?
Pf gamet viab: 13

Results for O=C(NCCc1ccccc1)c1oc2ccccc2c1COc1ccccc1 ?
Lipid droplet: 64*; zVAD death inh: 0; Arbovirus inh: -1; TNF death inh: 3; Pf gamet viab: 8; Lipid drop inh: 87*; AML12 cytotox: -0.082; AML12 tox conf: -9

Results for COc1ccc(Cl)c(NC(=O)C/C(C)=N/NC(=O)CCc2ccccc2)c1 ?
Lipid droplet: 122*; Lipid drop inh: 99*; AML12 cytotox: -0.55; AML12 tox conf: 12

Results for CN(CCOc1ccccc1)C(=O)CCc1c[nH]c2ccccc12 ?
Lipid droplet: -7

How did COc1ccc(Cn2c(-c3ccc(C)cc3)c[n+]3ccccc23)cc1 do in these assays?
Lipid droplet: -21; zVAD death inh: 0; Arbovirus inh: 16; TNF death inh: -3; Pf gamet viab: 25
